Key:
[1] = compound: O=C(NP(=O)(NN1CCCCC1)NN1CCCCC1)c1ccccc1; assay: (§1) Inhibition of human AChE by double reciprocal Lineweaver-Burke plot assay
How it was run: (§2)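 Kinetics used the same Ellman read-out, with substrate varied: acetylthiocholine for AChE, butyrylthiocholine for BChE. Rates were taken as OD min-1 with and without inhibitor. Km and Vmax were derived from double-reciprocal Lineweaver-Burk plots of 1/V against 1/[S].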

[2] = compound: O=C(NP(=O)(NN1CCOCC1)NN1CCOCC1)c1ccccc1; assay: as §1; how it was run: as §2
[3] = compound: O=P(O)(NN1CCCCC1)Oc1ccccc1; assay: as §1; how it was run: as §2
[4] = compound: O=P(NN1CCOCC1)(NN1CCOCC1)Oc1ccccc1; assay: as §1; how it was run: as §2
[5] = compound: O=C(NP(=O)(NN1CCCCC1)NN1CCCCC1)c1ccccc1; assay: (§3) Inhibition of human BChE by double reciprocal Lineweaver-Burke plot assay; how it was run: as §2
[6] = compound: O=C(NP(=O)(NN1CCOCC1)NN1CCOCC1)c1ccccc1; assay: as §3; how it was run: as §2
[7] = compound: O=P(O)(NN1CCCCC1)Oc1ccccc1; assay: as §3; how it was run: as §2
[8] = compound: O=P(NN1CCOCC1)(NN1CCOCC1)Oc1ccccc1; assay: as §3; how it was run: as §2
[9] = compound: O=P(NN1CCOCC1)(NN1CCOCC1)c1ccccc1; assay: as §3; how it was run: as §2

B1: Acetylcholinesterase (Homo sapiens), P22303 (protein)
chain: MRPPQCLLHTPSLASPLLLLLLWLLGGGVGAEGREDAELLVTVRGGRLRGIRLKTPGGPVSAFLGIPFAEPPMGPRRFLPPEPKQPWSGVVDATTFQSVCYQYVDTLYPGFEGTEMWNPNRELSEDCLYLNVWTPYPRPTSPTPVLVWIYGGGFYSGASSLDVYDGRFLVQAERTVLVSMNYRVGAFGFLALPGSREAPGNVGLLDQRLALQWVQENVAAFGGDPTSVTLFGESAGAASVGMHLLSPPSRGLFHRAVLQSGAPNGPWATVGMGEARRRATQLAHLVGCPPGGTGGNDTELVACLRTRPAQVLVNHEWHVLPQESVFRFSFVPVVDGDFLSDTPEALINAGDFHGLQVLVGVVKDEGSYFLVYGAPGFSKDNESLISRAEFLAGVRVGVPQVSDLAAEAVVLHYTDWLHPEDPARLREALSDVVGDHNVVCPVAQLAGRLAAQGARVYAYVFEHRASTLSWPLWMGVPHGYEIEFIFGIPLDPSRNYTAEEKIFAQRLMRYWANFARTGDPNEPRDPKAPQWPPYTAGAQQYVSLDLRPLEVRRGLRAQACAFWNRFLPKLLSATDTLDEAERQWKAEFHRWSSYMVHWKNQFDHYSKQDRCSDL
- Km [1]: 45 µM
- Vmax [1]: 40 mM/min
- Km [2]: 49 µM
- Vmax [2]: 55.5 mM/min
- Km [3]: 51 µM
- Vmax [3]: 11.1 mM/min
- Km [4]: 47 µM
- Vmax [4]: 37 mM/min

B2: Cholinesterase (Homo sapiens), P06276 (protein)
chain: MHSKVTIICIRFLFWFLLLCMLIGKSHTEDDIIIATKNGKVRGMNLTVFGGTVTAFLGIPYAQPPLGRLRFKKPQSLTKWSDIWNATKYANSCCQNIDQSFPGFHGSEMWNPNTDLSEDCLYLNVWIPAPKPKNATVLIWIYGGGFQTGTSSLHVYDGKFLARVERVIVVSMNYRVGALGFLALPGNPEAPGNMGLFDQQLALQWVQKNIAAFGGNPKSVTLFGESAGAASVSLHLLSPGSHSLFTRAILQSGSFNAPWAVTSLYEARNRTLNLAKLTGCSRENETEIIKCLRNKDPQEILLNEAFVVPYGTPLSVNFGPTVDGDFLTDMPDILLELGQFKKTQILVGVNKDEGTAFLVYGAPGFSKDNNSIITRKEFQEGLKIFFPGVSEFGKESILFHYTDWVDDQRPENYREALGDVVGDYNFICPALEFTKKFSEWGNNAFFYYFEHRSSKLPWPEWMGVMHGYEIEFVFGLPLERRDNYTKAEEILSRSIVKRWANFAKYGNPNETQNNSTSWPVFKSTEQKYLTLNTESTRIMTKLRAQQCRFWTSFFPKVLEMTGNIDEAEWEWKAGFHRWNNYMMDWKNQFNDYTSKKESCVGL
- Km [5]: 75 µM
- Vmax [5]: 55.6 mM/min
- Km [6]: 50 µM
- Vmax [6]: 23.5 mM/min
- Km [7]: 67 µM
- Vmax [7]: 27.8 mM/min
- Km [8]: 85 µM
- Vmax [8]: 66.4 mM/min
- Km [9]: 67 µM
- Vmax [9]: 71.4 mM/min

Reference: ChEMBL document CHEMBL1275282, “Synthesis, characterization, oxidative degradation, antibacterial activity and acetylcholinesterase/butyrylcholinesterase inhibitory effects of some new phosphorus(V) hydrazides” (Eur J Med Chem, 2010)
